Experimental data reported in ChEMBL document CHEMBL1124485, “6-Alkyl-N,N-disubstituted-2-pyridinamines as anticonvulsant agents” (1989).
Several values for one entry are separate records, joined by “and”; a condition that tells them apart may be missing. Equal values may be shown once.

What was measured:
Type in all cases: functional
Mus musculus [1] = assay: Lowest dose level at which mice fell off inverted screen during testing 120 min after intraperitoneal dosage
Procedure, shortened: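 Male Swiss-Webster mice (22-32 g), N = 5 per dose, given 10, 30, 100, 300 mg/kg ip. Tested 120 min after dosing on an inverted wire mesh screen. Value is the lowest dose level at which two or more mice fell off.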

Mus musculus [2] = assay: Minimum effective dose at which mice were protected against tonic-extension produced by maximal electroshock during testing 120 min after intraperitoneal dosage; settings: ip, 2 h, read-out: MED
Procedure, shortened: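 Male Swiss-Webster mice (22-32 g), N = 5 per dose; dosed ip at 10, 30, 100, 300 mg/kg. Tested 120 min after dosing for protection against tonic extension from maximal electroshock. Value is the dose level at which two or more mice were protected.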

Mus musculus [3] = assay: Effective dose required to inhibit ataxia after intraperitoneal administration in experiment 2; settings: ip
Procedure, shortened: (§1)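 Ataxia in mice after ip dosing: in-house, falling from an inverted wire mesh screen (Swiss-Webster mice); in NINCDS studies, falling from a rotating rod (CF-1 mice, 30% polyethylene glycol vehicle). ED50 was obtained by quantal probit analysis.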

Mus musculus [4] = assay: Effective dose against convulsions induced by clonic pentylenetetrazole after intraperitoneal administration in experiment 2; settings: ip
Procedure, shortened: (§2)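 Male CF-1 mice (25-35 g) dosed ip. Pentylenetetrazol 85 mg/kg in 0.9% NaCl was given sc at the dorsal neck, and mice were observed 30 min. An anticonvulsant effect was prevention of all clonic seizures (≥5 s forelimb clonus). ED50 was obtained by quantal probit analysis; NINCDS testing used 30% polyethylene glycol vehicle.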

Mus musculus [5] = assay: Effective dose against convulsions induced by maximal electroshock (MES) after intraperitoneal administration in experiment 1; settings: ip
Procedure, shortened: (§3)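 Mice dosed ip and challenged by maximal electroshock, scoring protection from seizures; N = 10 mice per time-course point. ED50 was obtained by quantal probit analysis. Swiss-Webster mice were used in-house; CF-1 mice were used in NINCDS testing, where drug was in 30% polyethylene glycol at 10 mL/kg.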

Mus musculus [6] = assay: Effective dose against convulsions induced by maximal electroshock (MES) after intraperitoneal administration in experiment 2; settings: ip; procedure, shortened: as §3
Mus musculus [7] = assay: Effective dose required for the inhibition of spontaneous locomotion after intraperitoneal administration in experiment 1; settings: ip
Mus musculus [8] = assay: Effective dose required to inhibit ataxia after intraperitoneal administration in experiment 1; settings: ip; procedure, shortened: as §1
[9] = Protective index, ratio of ED50 ataxia and ED50 MES
Procedure, shortened: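 Protective index is the ratio of the ataxia ED50 to the maximal electroshock ED50. Both were ip in mice and derived by quantal probit analysis.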

Mus musculus [10] = assay: Effective dose against convulsions induced by clonic pentylenetetrazole after intraperitoneal administration in experiment 1; settings: ip; procedure, shortened: as §2

Compound `c1ccc(CCc2cccc(N3CCNCC3)n2)cc1` has an MTC (Mus musculus [1]) of 100 mg/kg and a minimal effective dose (Mus musculus [2]) greater than 300 mg/kg.

Compound `CCCCCc1cccc(N2CCNCC2)n1` has an MTC (Mus musculus [1]) of 30 mg/kg and a minimal effective dose (Mus musculus [2]) of 10 mg/kg.

Work on `CCCCCCCCCc1cccc(N2CCNCC2)n1` yielded an ED50 (Mus musculus [3]) of 42 mg/kg, an ED50 (Mus musculus [4]) greater than 100 mg/kg and an ED50 (Mus musculus [5]) of 5.6 mg/kg. The ED50 (Mus musculus [6]) was 7.8 mg/kg, the ED50 (Mus musculus [7]) was 26 mg/kg and the ED50 (Mus musculus [8]) was 30 mg/kg. It also gave an MTC (Mus musculus [1]) of 30 mg/kg, a minimal effective dose (Mus musculus [2]) of 10 mg/kg and a Ratio [9] of 5.4.

For `CCCc1cccc(N2CCNCC2)n1.Cl`, the MTC (Mus musculus [1]) was 3 mg/kg and the minimal effective dose (Mus musculus [2]) was 10 mg/kg.

Compound `NC(=O)N1c2ccccc2C=Cc2ccccc21` [CARBAMAZEPINE] has an ED50 (Mus musculus [3]) of 72 mg/kg, an ED50 (Mus musculus [10]) greater than 100 mg/kg and an ED50 (Mus musculus [4]) greater than 100 mg/kg. The ED50 (Mus musculus [5]) was 9.8 mg/kg, the ED50 (Mus musculus [6]) was 8.8 mg/kg and the ED50 (Mus musculus [7]) was 50 mg/kg. The ED50 (Mus musculus [8]) was 41 mg/kg and the Ratio [9] was 8.2.

With `CCCCSc1cccc(N2CCNCC2)n1` the MTC (Mus musculus [1]) was 100 mg/kg and the minimal effective dose (Mus musculus [2]) was 100 mg/kg.

`CCCCCCCc1cccc(N2CCCNCC2)n1` gave an MTC (Mus musculus [1]) of 100 mg/kg and a minimal effective dose (Mus musculus [2]) of 30 mg/kg.

For `CCCCCCCCCCc1cccc(N2CCNCC2)n1`, the MTC (Mus musculus [1]) was 100 mg/kg and the minimal effective dose (Mus musculus [2]) was 30 mg/kg.

Work on `CCCCCCC(CCCCCC)c1cccc(N2CCNCC2)n1` yielded an MTC (Mus musculus [1]) of 100 mg/kg and a minimal effective dose (Mus musculus [2]) greater than 300 mg/kg.

Work on `CCCCCCc1cccc(N2CCNCC2)n1` yielded an ED50 (Mus musculus [3]) of 46 mg/kg, an ED50 (Mus musculus [4]) greater than 100 mg/kg and an ED50 (Mus musculus [5]) of 7.3 mg/kg. The ED50 (Mus musculus [6]) was 16 mg/kg, the ED50 (Mus musculus [7]) was 20 mg/kg and the ED50 (Mus musculus [8]) was 22 mg/kg. For the same compound, the MTC (Mus musculus [1]) was 100 mg/kg, the minimal effective dose (Mus musculus [2]) was 10 mg/kg and the Ratio [9] was 3 and 2.9.

With `Cc1cccc(N2CCNCC2)n1.Cl.Cl` the MTC (Mus musculus [1]) was 30 mg/kg and the minimal effective dose (Mus musculus [2]) was greater than 300 mg/kg.

For `Cl.c1cc(CC2CCCCC2)nc(N2CCNCC2)c1`, the MTC (Mus musculus [1]) was 100 mg/kg and the minimal effective dose (Mus musculus [2]) was 100 mg/kg.

In the case of `CCCCCCCc1cccc(N2CCOCC2)n1`, the MTC (Mus musculus [1]) is reported as greater than 300 mg/kg and the minimal effective dose (Mus musculus [2]) is reported as 300 mg/kg.

With `CC(C)c1cccc(N2CCNCC2)n1.Cl.Cl` the MTC (Mus musculus [1]) was 30 mg/kg and the minimal effective dose (Mus musculus [2]) was greater than 300 mg/kg.

Work on `CCCCc1cccc(N2CCNCC2)n1` yielded an MTC (Mus musculus [1]) of 10 mg/kg and a minimal effective dose (Mus musculus [2]) of 30 mg/kg.

For `CCCCCCCc1ccnc(N2CCNCC2)c1`, the MTC (Mus musculus [1]) was 100 mg/kg and the minimal effective dose (Mus musculus [2]) was 30 mg/kg.

`CC(C)(C)c1cccc(N2CCNCC2)n1.Cl` gave an MTC (Mus musculus [1]) of 30 mg/kg and a minimal effective dose (Mus musculus [2]) greater than 300 mg/kg.

With `CCCCCCCc1cccc(N2CCN(C)CC2)n1.Cl` the MTC (Mus musculus [1]) was 300 mg/kg and the minimal effective dose (Mus musculus [2]) was 30 mg/kg.

Work on `CCCCCCCc1cccc(N2CCCCC2)n1` yielded an MTC (Mus musculus [1]) greater than 300 mg/kg and a minimal effective dose (Mus musculus [2]) greater than 300 mg/kg.

`O=C1NC(=O)C(c2ccccc2)(c2ccccc2)N1` [PHENYTOIN] gave an ED50 (Mus musculus [3]) of 65 mg/kg, an ED50 (Mus musculus [4]) greater than 100 mg/kg and an ED50 (Mus musculus [5]) of 8 mg/kg. For the same compound, the ED50 (Mus musculus [7]) was greater than 65 mg/kg and the ED50 (Mus musculus [8]) was 82 mg/kg.

Work on `CCCCCCCCc1cccc(N2CCNCC2)n1` yielded an MTC (Mus musculus [1]) of 30 mg/kg and a minimal effective dose (Mus musculus [2]) of 10 mg/kg.

Work on `CCCCCCCc1cccc(N2CCNCC2)n1` yielded an ED50 (Mus musculus [3]) of 29 mg/kg, an ED50 (Mus musculus [4]) of 21 mg/kg and an ED50 (Mus musculus [5]) of 8.8 mg/kg. It also gave an ED50 (Mus musculus [6]) of 6.4 mg/kg, an ED50 (Mus musculus [7]) of 13 mg/kg and an ED50 (Mus musculus [8]) of 45 mg/kg. For the same compound, the MTC (Mus musculus [1]) was 100 mg/kg, the minimal effective dose (Mus musculus [2]) was 10 mg/kg and the Ratio [9] was 5.1 and 4.5.
